Assay results reported in ChEMBL document CHEMBL3259728, “Design, synthesis and biological evaluation of some novel substituted quinazolines as antitumor agents” (2014).

Assays:
Type in all cases: functional
[1] = tested on: HOP-62; assay: Growth inhibition of human HOP62 cells assessed as cell growth at 10^-8 M after 48 hrs by SRB assay; conditions: HOP-62, 48 h, read-out: Activity
[2] = Growth inhibition of human UO31 cells assessed as cell growth at 10^-6 M after 48 hrs by SRB assay; conditions: UO-31, 48 h, read-out: Activity
[3] = tested on: COLO 205; assay: Growth inhibition of human COLO205 cells assessed as cell growth at 10^-6 M after 48 hrs by SRB assay; conditions: COLO 205, 48 h, read-out: Activity
Summary of the method: (§1)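 Five-dose NCI panel protocol. Each dose (10^-4 to 10^-8 M, 10-fold steps) was given as 48 h continuous exposure, and protein was measured by SRB staining. Percentage growth at each level is [(Ti−Tz)/(C−Tz)]×100, where Tz is time-zero absorbance and C is untreated control.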

[4] = tested on: MDA-MB-468; assay: Growth inhibition of human MDA-MB-468 cells assessed as cell growth at 10^-7 M after 48 hrs by SRB assay; conditions: MDA-MB-468, 48 h, read-out: Activity
[5] = Growth inhibition of human SF539 cells assessed as cell growth at 10^-5 M after 48 hrs by SRB assay; conditions: SF-539, 48 h, read-out: Activity
[6] = tested on: HT-29; assay: Growth inhibition of human HT-29 cells assessed as cell growth at 10^-7 M after 48 hrs by SRB assay; conditions: HT-29, 48 h, read-out: Activity
[7] = tested on: K562; assay: Growth inhibition of human K562 cells assessed as cell growth at 10^-8 M after 48 hrs by SRB assay; conditions: K562, 48 h, read-out: Activity
[8] = Growth inhibition of human RXF393 cells assessed as cell growth at 10^-6 M after 48 hrs by SRB assay; conditions: RXF 393, 48 h, read-out: Activity
[9] = Growth inhibition of human HCC2998 cells assessed as cell growth at 10^-7 M after 48 hrs by SRB assay; conditions: HCC 2998, 48 h, read-out: Activity
[10] = tested on: T47D; assay: Growth inhibition of human T47D cells assessed as cell growth at 10^-7 M after 48 hrs by SRB assay; conditions: read-out: Activity
[11] = Growth inhibition of human BT549 cells assessed as cell growth at 10^-5 M after 48 hrs by SRB assay; conditions: BT-549, 48 h, read-out: Activity; summary of the method: as §1
[12] = Growth inhibition of human RXF393 cells assessed as cell growth at 10^-7 M after 48 hrs by SRB assay; conditions: RXF 393, 48 h, read-out: Activity
[13] = Growth inhibition of human OVCAR3 cells assessed as cell growth at 10^-8 M after 48 hrs by SRB assay; conditions: OVCAR-3, 48 h, read-out: Activity
[14] = tested on: NCI-H23; assay: Growth inhibition of human NCI-H23 cells assessed as cell growth at 10^-5 M after 48 hrs by SRB assay; conditions: NCI-H23, 48 h, read-out: Activity
[15] = tested on: SR; assay: Growth inhibition of human SR cells assessed as cell growth at 10^-5 M after 48 hrs by SRB assay; conditions: read-out: Activity
[16] = tested on: CAKI-1; assay: Growth inhibition of human CAKI-1 cells assessed as cell growth at 10^-7 M after 48 hrs by SRB assay; conditions: CAKI-1, 48 h, read-out: Activity; summary of the method: as §1
[17] = tested on: Malme-3M; assay: Growth inhibition of human MALME-3M cells assessed as cell growth at 10^-4 M after 48 hrs by SRB assay; conditions: read-out: Activity
[18] = tested on: CCRF-CEM; assay: Growth inhibition of human CCRF-CEM cells assessed as cell growth at 10^-7 M after 48 hrs by SRB assay; conditions: read-out: Activity; summary of the method: as §1
[19] = tested on: T47D; assay: Growth inhibition of human T47D cells assessed as cell growth at 10^-8 M after 48 hrs by SRB assay; conditions: read-out: Activity
[20] = Growth inhibition of human SF539 cells assessed as cell growth at 10^-4 M after 48 hrs by SRB assay; conditions: SF-539, 48 h, read-out: Activity
[21] = tested on: DU-145; assay: Growth inhibition of human DU145 cells assessed as cell growth at 10^-8 M after 48 hrs by SRB assay; conditions: DU-145, 48 h, read-out: Activity
[22] = tested on: HT-29; assay: Growth inhibition of human HT-29 cells assessed as cell growth at 10^-8 M after 48 hrs by SRB assay; conditions: HT-29, 48 h, read-out: Activity
[23] = tested on: MCF7; assay: Growth inhibition of human MCF7 cells assessed as cell growth at 10^-4 M after 48 hrs by SRB assay; conditions: MCF7, 48 h, read-out: Activity
[24] = Growth inhibition of human RXF393 cells assessed as cell growth at 10^-8 M after 48 hrs by SRB assay; conditions: RXF 393, 48 h, read-out: Activity
[25] = tested on: NCI-H23; assay: Growth inhibition of human NCI-H23 cells assessed as cell growth at 10^-8 M after 48 hrs by SRB assay; conditions: NCI-H23, 48 h, read-out: Activity
[26] = Growth inhibition of human EKVX cells assessed as cell growth at 10^-7 M after 48 hrs by SRB assay; conditions: read-out: Activity
[27] = tested on: U-251; assay: Growth inhibition of human U251 cells assessed as cell growth at 10^-5 M after 48 hrs by SRB assay; conditions: U-251, 48 h, read-out: Activity
[28] = Growth inhibition of human OVCAR4 cells assessed as cell growth at 10^-4 M after 48 hrs by SRB assay; conditions: OVCAR-4, 48 h, read-out: Activity
[29] = tested on: 786-0; assay: Cytotoxicity against human 786-0 cells after 48 hrs by SRB assay; conditions: 786-0, 48 h
Summary of the method: (§2)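 NCI 60-cell-line panel of human tumour lines from nine cancer types. Continuous 48 h exposure at five 10-fold dilutions from 10^-4 to 10^-8 M, with 5-FU as positive control. SRB protein stain read spectrophotometrically at time zero, untreated control and each concentration. GI50, TGI and LC50 were derived from the [(Ti−Tz)/(C−Tz)]×100 growth relations, and out-of-range values are given as > or < the tested limits.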

[30] = tested on: CCRF-CEM; assay: Cytotoxicity against human CCRF-CEM cells after 48 hrs by SRB assay; summary of the method: as §2
[31] = tested on: SNB-75; assay: Growth inhibition of human SNB75 cells assessed as cell growth at 10^-6 M after 48 hrs by SRB assay; conditions: SNB-75, 48 h, read-out: Activity
[32] = tested on: COLO 205; assay: Growth inhibition of human COLO205 cells assessed as cell growth at 10^-8 M after 48 hrs by SRB assay; conditions: COLO 205, 48 h, read-out: Activity; summary of the method: as §1
[33] = tested on: SN12C; assay: Growth inhibition of human SN12C cells assessed as cell growth at 10^-8 M after 48 hrs by SRB assay; conditions: read-out: Activity
[34] = tested on: NCI-H322M; assay: Growth inhibition of human NCI-H322M cells assessed as cell growth at 10^-7 M after 48 hrs by SRB assay; conditions: read-out: Activity
[35] = tested on: CAKI-1; assay: Growth inhibition of human CAKI-1 cells assessed as cell growth at 10^-8 M after 48 hrs by SRB assay; conditions: CAKI-1, 48 h, read-out: Activity; summary of the method: as §1
[36] = read-out: LC50 (the source's name)
[37] = read-out: pLC50 (the source's name) (converted)

`Cc1ccc(-c2nc3ccc(Cl)cc3c(=O)n2/N=C/c2ccccc2)cc1` gave a growth at 0.01 µM [1] of 97%, a growth at 1 µM [2] of 60% and a growth at 1 µM [3] of 119%. It also gave a growth at 0.1 µM [4] of 93%, a growth at 10 µM [5] of 73% and a growth at 0.1 µM [6] of 93%. It also gave a growth at 0.01 µM [7] of 96%, a growth at 1 µM [8] of 90% and a growth at 0.1 µM [9] of 102%. The growth at 0.1 µM [10] was 88%, the growth at 10 µM [11] was 90% and the growth at 0.1 µM [12] was 101%. The growth at 0.01 µM [13] was 100%, the growth at 10 µM [14] was 65% and the growth at 10 µM [15] was 63%. For the same compound, the growth at 0.1 µM [16] was 76%, the growth at 100 µM [17] was 42% and the growth at 0.1 µM [18] was 97%. It also gave a growth at 0.01 µM [19] of 89%, a growth at 100 µM [20] of 75% and a growth at 0.01 µM [21] of 97%. For the same compound, the growth at 0.01 µM [22] was 100%, the growth at 100 µM [23] was 38% and the growth at 0.01 µM [24] was 97%. The growth at 0.01 µM [25] was 98%, the growth at 0.1 µM [26] was 79% and the growth at 10 µM [27] was 32%. It also gave a growth at 100 µM [28] of 26%, a GI50 ([29]; read-out: GI50) of 3.62 µM and a CC50 [29, 36] of over 100 µM. It also gave a TGI ([29]; read-out: TGI) of over 100 µM, a GI50 ([29]; read-out: pGI50 (converted)) of 3.63 µM and a CC50 [29, 37] of over 100 µM. For the same compound, the TGI ([29]; read-out: pTGI) was over 100 µM, the GI50 ([30]; read-out: GI50) was over 100 µM and the CC50 [30, 36] was over 100 µM. It also gave a TGI ([30]; read-out: TGI) of over 100 µM, a GI50 ([30]; read-out: pGI50 (converted)) of over 100 µM and a CC50 [30, 37] of over 100 µM. It also gave a TGI ([30]; read-out: pTGI) of over 100 µM, a growth at 1 µM [31] of 64% and a growth at 0.01 µM [32] of 103%. The growth at 0.01 µM [33] was 104%, the growth at 0.1 µM [34] was 76% and the growth at 0.01 µM [35] was 89%.
